The source made the active and inactive calls. The rule behind the calls is not given here.
Key:
[1] = biological target: T1, Tyrosine-protein kinase ABL1 (Homo sapiens, UniProt P00519); test: Inhibition of human recombinant wild type ABL1 expressed in insect cells after 30 mins by FRET assay; format: cell-based
[2] = Cytotoxicity against mouse BA/F3 cells expressing BCR-ABL E255V mutant assessed as growth inhibition after 72 hrs by CCK-8 assay; details: BaF3, 72 h
[3] = biological target: Tyrosine-protein kinase ABL1 (Homo sapiens, UniProt P00519, T315I); format: cell-based
K562 [4] = test: Cytotoxicity against imatinib-resistant human K562 cells expressing BCR-ABL Q252H mutant assessed as growth inhibition after 72 hrs by CCK-8 assay; format: functional, cell-based; details: K562, 72 h
In short: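 The K562 subline was made imatinib-resistant by 3 months of exposure to imatinib from 0.1 to 5 μM, followed by clonal selection and sequencing to confirm Q252H. Cells were seeded at about 3000 cells/well, treated 24 h later for 72 h, then given CCK-8 for 3 h. Read-out was OD450 − OD650 normalized to vehicle; IC50 is the mean of three experiments.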

[5] = biological target: Tyrosine-protein kinase receptor Tie-1 (Homo sapiens) (UniProt P35590); test: Binding affinity to TIE1 (unknown origin) at 10 nM after 2 hrs by FRET assay
Tyrosine-protein kinase receptor Tie-1 (Homo sapiens), sequence (P35590 whole entry): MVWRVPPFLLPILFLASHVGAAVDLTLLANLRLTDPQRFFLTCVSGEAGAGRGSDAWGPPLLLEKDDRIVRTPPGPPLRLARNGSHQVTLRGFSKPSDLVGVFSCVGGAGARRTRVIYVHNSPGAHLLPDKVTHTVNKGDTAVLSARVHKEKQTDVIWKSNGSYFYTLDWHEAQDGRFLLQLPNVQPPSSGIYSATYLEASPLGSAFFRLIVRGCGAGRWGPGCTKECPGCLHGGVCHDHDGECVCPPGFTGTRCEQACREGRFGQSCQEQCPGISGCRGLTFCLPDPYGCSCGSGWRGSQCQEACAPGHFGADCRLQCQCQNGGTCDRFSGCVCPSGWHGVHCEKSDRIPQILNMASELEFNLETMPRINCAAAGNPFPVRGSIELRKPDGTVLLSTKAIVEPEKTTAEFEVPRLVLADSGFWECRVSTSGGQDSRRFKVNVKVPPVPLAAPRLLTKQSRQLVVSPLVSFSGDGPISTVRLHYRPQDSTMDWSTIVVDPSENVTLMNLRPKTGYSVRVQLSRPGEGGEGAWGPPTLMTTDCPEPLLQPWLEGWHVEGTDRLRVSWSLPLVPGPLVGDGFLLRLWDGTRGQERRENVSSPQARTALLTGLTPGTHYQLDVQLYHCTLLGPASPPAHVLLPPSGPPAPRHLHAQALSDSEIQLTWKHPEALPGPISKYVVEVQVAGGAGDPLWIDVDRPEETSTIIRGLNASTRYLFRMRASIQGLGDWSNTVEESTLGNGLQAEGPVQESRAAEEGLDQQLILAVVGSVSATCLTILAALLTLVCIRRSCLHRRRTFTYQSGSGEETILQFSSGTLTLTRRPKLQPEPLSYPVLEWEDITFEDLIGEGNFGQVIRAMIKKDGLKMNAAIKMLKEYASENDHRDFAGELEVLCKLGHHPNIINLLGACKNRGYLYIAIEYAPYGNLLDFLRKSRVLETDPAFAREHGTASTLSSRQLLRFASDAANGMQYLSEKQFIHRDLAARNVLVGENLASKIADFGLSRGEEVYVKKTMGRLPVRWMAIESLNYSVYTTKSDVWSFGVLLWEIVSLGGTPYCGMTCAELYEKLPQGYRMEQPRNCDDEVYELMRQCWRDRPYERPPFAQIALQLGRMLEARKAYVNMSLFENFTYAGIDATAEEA

BaF3 [6] = test: Antitumor activity against mouse BA/F3 cells expressing BCR-ABL T315I mutant allografted in SCID mouse assessed as induction of tumor regression at 20 mg/kg/day, po qd for 14 days; format: functional, organism-based
In short: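 Ba/F3 cells stably expressing Bcr-Abl (wild type or mutant) were grown in RPMI 1640 with 10% FBS and no IL-3, then suspended in saline (2.5 × 10^7 cells/mL) and given as 0.2 mL s.c. in the right flank. Groups were randomised at 100−200 mm3. Once-daily oral gavage for 14 days in DMSO/Cremophor/ethanol/saline vehicle; reference imatinib 50 or 100 mg/kg/day. Volume L × W²/2 every 2 days; n = 10; t test versus vehicle.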

[7] = Cytotoxicity against mouse BA/F3 cells expressing BCR-ABL F317L mutant assessed as growth inhibition after 72 hrs by CCK-8 assay; details: BaF3, 72 h
Cytochrome P450 2C9 = Cytochrome P450 2C9 (Homo sapiens, UniProt P11712); test: Inhibition of human recombinant CYP2C9 after 30 mins; format: ADME
Cytochrome P450 2C9, sequence (P11712 whole entry): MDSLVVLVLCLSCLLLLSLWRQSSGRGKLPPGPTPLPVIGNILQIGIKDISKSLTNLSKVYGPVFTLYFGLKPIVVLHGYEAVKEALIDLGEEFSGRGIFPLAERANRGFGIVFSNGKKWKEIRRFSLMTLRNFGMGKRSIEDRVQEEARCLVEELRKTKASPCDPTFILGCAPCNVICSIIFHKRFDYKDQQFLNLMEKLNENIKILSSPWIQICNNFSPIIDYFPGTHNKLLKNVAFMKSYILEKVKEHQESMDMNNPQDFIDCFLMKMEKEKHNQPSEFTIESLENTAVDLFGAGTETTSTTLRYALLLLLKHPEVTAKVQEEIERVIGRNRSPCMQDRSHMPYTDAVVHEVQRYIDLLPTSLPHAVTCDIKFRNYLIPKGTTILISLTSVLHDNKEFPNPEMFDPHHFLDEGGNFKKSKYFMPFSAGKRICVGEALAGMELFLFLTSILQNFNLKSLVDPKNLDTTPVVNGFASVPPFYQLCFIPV

[8] = Cytotoxicity against human KU812 cells expressing BCR-ABL assessed as growth inhibition after 72 hrs by CCK-8 assay; format: functional, cell-based; details: KU812, 72 h
In short: (§1)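 Log-phase human leukemia cells were seeded at about 3000 cells/well and treated 24 h later for 72 h. CCK-8 was then incubated with the cells for 3 h and read as OD450 − OD650. Viability was normalized to vehicle wells and cell-free blanks, and IC50 taken as the mean of three experiments.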

K562 [9] = test: Antitumor activity against human K562 cells xenografted in mouse assessed as reduction in tumor size at 2 to 10 mg/kg, po qd for 2 days; format: functional, organism-based
[10] = biological target: T2, Tyrosine-protein kinase ABL1 (Homo sapiens, UniProt P00519, M351T); test: Inhibition of human recombinant ABL1 M351T mutant expressed in insect cells after 30 mins by FRET assay; format: cell-based
[11] = Intrinsic clearance in rat liver microsomes at 1 uM; format: ADME, Microsome; details: read-out: CLH
K562 [12] = test: Antitumor activity against human K562 cells xenografted in mouse assessed as decrease in tumor recurrence at 2 mg/kg, po qd for 20 days; format: functional, organism-based; set-up: dose 2 mg/kg
[13] = biological target: Tyrosine-protein kinase ABL1 (Homo sapiens, UniProt P00519, Y253F); test: Inhibition of human recombinant ABL1 Y253F mutant expressed in insect cells after 30 mins by FRET assay; format: cell-based
[14] = Cytotoxicity against mouse BA/F3 cells expressing BCR-ABL F486S mutant assessed as growth inhibition after 72 hrs by CCK-8 assay; details: BaF3, 72 h
BaF3 [15] = test: Antitumor activity against mouse BA/F3 cells expressing BCR-ABL T315I mutant allografted in po dosed SCID mouse assessed as reduction of hepatosplenomegaly administered qd for 14 days; format: functional, organism-based
[16] = biological target: T2, Tyrosine-protein kinase ABL1; test: Binding affinity to phosphorylated ABL1 M351T mutant (unknown origin) after 1 hr
K562 [17] = test: Antitumor activity against human K562 cells xenografted in po dosed mouse assessed as inhibition of tumor growth administered qd for 14 days; format: functional, organism-based
In short: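 K562 cells suspended in normal saline (2.5 × 10^7 cells/mL), 0.2 mL injected subcutaneously into the right flank. Mice were randomised once mean tumour volume reached 100−200 mm3. Oral gavage once daily for 14 days, in 1% DMSO/22.5% Cremophor/7.5% ethanol/69% saline. Tumour volume (L × W²/2) and body weight taken every 2 days; recurrence followed 20 days after dosing stopped. n = 10/group; unpaired t test versus vehicle.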

[18] = Cytotoxicity against human SUP-B15 cells expressing BCR-ABL assessed as growth inhibition after 72 hrs by CCK-8 assay; format: functional, cell-based; details: SUP-B15, 72 h; in short: as §1
Cytochrome P450 2C19 = Cytochrome P450 2C19 (Homo sapiens, UniProt P33261); test: Inhibition of human recombinant CYP2C19 after 30 mins; format: ADME
Cytochrome P450 2C19, sequence (P33261 whole entry): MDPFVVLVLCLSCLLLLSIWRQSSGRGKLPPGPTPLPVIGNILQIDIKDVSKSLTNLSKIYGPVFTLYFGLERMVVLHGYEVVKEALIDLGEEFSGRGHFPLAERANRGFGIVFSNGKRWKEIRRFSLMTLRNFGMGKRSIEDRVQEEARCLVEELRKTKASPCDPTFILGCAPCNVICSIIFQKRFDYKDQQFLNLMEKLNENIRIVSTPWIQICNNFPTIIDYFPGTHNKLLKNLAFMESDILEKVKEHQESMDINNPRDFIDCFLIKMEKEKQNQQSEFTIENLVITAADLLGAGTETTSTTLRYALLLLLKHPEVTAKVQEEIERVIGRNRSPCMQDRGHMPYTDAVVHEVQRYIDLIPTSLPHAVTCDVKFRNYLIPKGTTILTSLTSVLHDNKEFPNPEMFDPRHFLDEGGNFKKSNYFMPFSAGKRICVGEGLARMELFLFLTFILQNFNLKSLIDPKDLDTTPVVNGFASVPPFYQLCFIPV

[19] = Apparent permeability from apical to basolateral side in human Caco2 cells by LC-MS/MS analysis; format: ADME, cell-based; details: Caco-2
[20] = Mean residence time in rat at 25 mg/kg, po; format: ADME, organism-based; set-up: dose 25 mg/kg, route oral; details: in vivo
In short: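 Bismesylate salt given to rats as a single iv dose of 5 mg/kg or a single oral dose of 25 mg/kg. Plasma drug levels were followed over time to derive the PK parameters. The 12 h and 24 h plasma levels come from the oral 25 mg/kg dose.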

[21] = biological target: T1, Tyrosine-protein kinase ABL1; test: Binding affinity to non phosphorylated wild type ABL1 (unknown origin) after 1 hr
BaF3 [22] = test: Antitumor activity against mouse BA/F3 cells expressing BCR-ABL T315I mutant allografted in SCID mouse assessed as suppression of cell proliferation at 5 to 20 mg/kg/day, po qd for 10 days relative to untreated vehicle; format: functional, organism-based
In short: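 Ba/F3 Bcr-Abl T315I cells stably carrying firefly luciferase, in saline, were injected i.v. into SCID nude mice (2 × 10^6 cells/0.1 mL). Imaging began 5−7 days later: i.p. D-luciferin, halothane anaesthesia, images after 5 min. Mice were randomised by signal and dosed by oral gavage once daily for 10 days (5, 10, 20 mg/kg/day; imatinib 100 mg/kg; vehicle). Luminescence was quantified; survival by Kaplan−Meier with log-rank test.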

K562 [23] = test: Cytotoxicity against human K562 cells expressing BCR-ABL assessed as growth inhibition after 72 hrs by CCK-8 assay; format: functional, cell-based; details: K562, 72 h; in short: as §1
Mus musculus = test: Toxicity in human K562 cells xenografted mouse assessed as body weight loss relative to vehicle-treated control; format: organism-based; details: in vivo
In short: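 K562 cells (2.5 × 10^7 cells/mL in normal saline, 0.2 mL) were injected subcutaneously into the right flank. Mice were randomized once mean tumor volume reached 100−200 mm3, n = 10 per group. Dosing was by oral gavage once daily for 14 days in 1% DMSO/22.5% Cremophor/7.5% ethanol/69% saline. Tumor volume (L × W²/2) and body weight were measured every 2 days; unpaired t test versus vehicle.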

U-937 = test: Cytotoxicity against human U937 cells […] assessed as growth inhibition after 72 hrs by CCK-8 assay; format: functional, cell-based; details: U-937, 72 h; in short: as §1

SMILES: Cc1ccc(C(=O)Nc2ccc(CN3CCN(C)CC3)c(C(F)(F)F)c2)cc1C#Cc1cnc2[nH]ncc2c1 [OLVEREMBATINIB]
- IC50 [1]: 340 pM
- IC50 [2]: 8100 pM
- IC50 [3]: 680 pM
- IC50 (K562 [4]): 4500 pM
- Activity [5]: inactive
- Activity (BaF3 [6]): Active
- IC50 [7]: 2700 pM
- IC50 (Cytochrome P450 2C9): 110000 pM
- IC50 [8]: 130 pM
- Activity (K562 [9]): Active
- IC50 [10]: 290 pM
- microsomal CLint at 1 µM [11]: 36.4 µL/min/mg
- Activity (K562 [12]): inactive
- IC50 [13]: 350 pM
- IC50 [14]: 1000 pM
- Activity (BaF3 [15]): Active
- Kd [16]: 230 pM
- TGI (K562 [17]): Dose-dependent effect
- IC50 [18]: 2500 pM
- IC50 (Cytochrome P450 2C19): 990000 pM
- Papp A→B [19]: 0.32 ×10⁻⁶ cm/s
- MRT [20]: 17.9 h
- Kd [21]: 320 pM
- Activity (BaF3 [22]): Active
- IC50 (K562 [23]): 200 pM
- Activity (Mus musculus): < 5%
- IC50 (U-937): 390000 pM
